According to ChEMBL document CHEMBL1148374 (J Med Chem, 2004):
Where a SMILES comes first, the peptide text is derived from it. [ ]: non-standard residue; d: D form. The star is where a group is joined. Tyr(Nα,Nα-allyl2) = C=CCN(CC=C)[C@@H](Cc1ccc(O)cc1)C(=O)*; Aib = CC(C)(N)C(=O)O

What was measured:
[1] = target: T1, Delta-type opioid receptor (Homo sapiens, UniProt P41143); test: Ability to inhibit agonist-stimulated (DPDPE) [35S]GTP-gamma-S, binding, using cloned human opioid receptor delta 1 expressed in CHO cells; type: functional, cell-based
T1 sequence (P41143 whole entry): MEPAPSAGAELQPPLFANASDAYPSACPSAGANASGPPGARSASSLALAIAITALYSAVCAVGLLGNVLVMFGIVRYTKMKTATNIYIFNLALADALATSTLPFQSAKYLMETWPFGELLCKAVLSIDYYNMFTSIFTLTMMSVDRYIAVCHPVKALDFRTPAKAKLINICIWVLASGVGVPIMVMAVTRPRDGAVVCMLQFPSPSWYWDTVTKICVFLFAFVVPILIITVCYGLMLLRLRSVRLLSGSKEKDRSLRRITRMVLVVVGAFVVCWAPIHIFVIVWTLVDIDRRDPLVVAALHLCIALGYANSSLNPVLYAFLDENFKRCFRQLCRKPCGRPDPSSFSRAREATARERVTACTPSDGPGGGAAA
Summary of the method: (§1)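 Agonist dose-response curves in [35S]GTPγS binding were run with and without one fixed concentration of test compound, with 10 μM GDP final. Ke = [L]/((A'/A)−1), where A' and A are agonist EC50 with and without antagonist. Mean ± SE from at least three independent experiments.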

[2] = target: Mu-type opioid receptor (Homo sapiens) (UniProt P35372); test: Ability to inhibit agonist-stimulated (DAMGO) [35S]GTP-gamma-S, binding, using cloned human Opioid receptor mu 1expressed in CHO cells; type: functional, cell-based; summary of the method: as §1
Sequence of Mu-type opioid receptor (Homo sapiens) (P35372 whole entry): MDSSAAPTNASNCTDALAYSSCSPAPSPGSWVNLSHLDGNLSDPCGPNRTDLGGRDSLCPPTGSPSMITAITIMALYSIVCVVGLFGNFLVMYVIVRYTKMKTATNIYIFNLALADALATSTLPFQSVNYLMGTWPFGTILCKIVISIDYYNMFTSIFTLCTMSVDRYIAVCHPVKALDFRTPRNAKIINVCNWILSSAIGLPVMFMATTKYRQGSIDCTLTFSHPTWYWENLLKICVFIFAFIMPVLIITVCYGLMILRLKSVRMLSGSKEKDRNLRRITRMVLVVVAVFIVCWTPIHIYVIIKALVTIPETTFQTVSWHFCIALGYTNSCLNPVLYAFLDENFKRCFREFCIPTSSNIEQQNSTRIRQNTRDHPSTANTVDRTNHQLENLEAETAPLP

[3] = target: Kappa-type opioid receptor (Homo sapiens) (UniProt P41145); test: Ability to inhibit agonist-stimulated (U69,593) [35S]GTP-gamma-S, binding, using cloned human Opioid receptor kappa 1 expressed in CHO cells; type: functional, cell-based; summary of the method: as §1
Sequence of Kappa-type opioid receptor (Homo sapiens) (P41145 whole entry): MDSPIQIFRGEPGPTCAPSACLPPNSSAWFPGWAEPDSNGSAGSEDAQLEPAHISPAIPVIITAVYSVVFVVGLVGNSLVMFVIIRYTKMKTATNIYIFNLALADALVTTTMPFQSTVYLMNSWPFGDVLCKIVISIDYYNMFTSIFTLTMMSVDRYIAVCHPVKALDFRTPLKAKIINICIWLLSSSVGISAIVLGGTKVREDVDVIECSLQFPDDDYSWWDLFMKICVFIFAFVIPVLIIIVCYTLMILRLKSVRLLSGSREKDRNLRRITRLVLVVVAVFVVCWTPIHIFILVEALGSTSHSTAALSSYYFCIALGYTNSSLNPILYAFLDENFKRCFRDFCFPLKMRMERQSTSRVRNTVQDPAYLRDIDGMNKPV

[4] = target: T1, Delta-type opioid receptor; test: Inverse agonist potency at cloned human delta-opioid receptor; type: functional
[5] = target: Opioid receptors; mu & delta (Homo sapiens) (UniProt P41143+P35372); test: Selectivity ratio of agonist stimulated [35S]GTP-gamma-S, binding in cloned human mu-opioid receptor versus delta-opioid receptor; type: functional
Sequence of Opioid receptors; mu & delta (Homo sapiens) (P35372 whole entry, looked up): as the sequence (P35372 whole entry) above
Sequence of Opioid receptors; mu & delta (Homo sapiens) (P41143 whole entry, looked up): as the sequence (P41143 whole entry) above

[6] = target: Opioid receptors; delta & kappa (Homo sapiens) (UniProt P41145+P41143); test: Selectivity ratio of agonist stimulated [35S]GTP-gamma-S, binding in cloned human kappa-opioid receptor versus delta-opioid receptor; type: functional
Sequence of Opioid receptors; delta & kappa (Homo sapiens) (P41143 whole entry, looked up): as the sequence (P41143 whole entry) above
Sequence of Opioid receptors; delta & kappa (Homo sapiens) (P41145 whole entry, looked up): as the sequence (P41145 whole entry) above

[7] = target: T1, Delta-type opioid receptor; test: [3H]-Cl-DPDPE competition binding assay using human cloned opioid receptor delta 1
[8] = target: T1, Delta-type opioid receptor; test: Efficacy at cloned human opioid receptor delta 1, expressed as percent of basal binding
[9] = target: T1, Delta-type opioid receptor; test: Inverse agonist potency at cloned human opioid receptor delta 1; type: functional
[10] = target: T1, Delta-type opioid receptor; test: Binding affinity towards opioid receptor delta 1 expressed in CHO cells was determined by using [3H]DPDPE as radioligand; type: cell-based

Oc1ccc2c3c1O[C@H]1c4[nH]c5ccccc5c4C[C@@]4(O)[C@@H](C2)N(CC2CC2)CC[C@]314
Ke [1]: 0.21 nM | Ke [2]: 33 nM | Ke [3]: 16.1 nM

CC1CN(CCCc2ccccc2)C2CC(NC(=O)C3(c4ccccc4)CCCC3)CC1(c1cccc(O)c1)C2 (racemic)
Ke [1]: 0.55 nM | IC50 [4]: 2.4 nM | Selectivity ratio [5]: 22 | Ke [2]: 12.2 nM | Selectivity ratio [6]: 6.4 | Ki [7]: 2.1 nM | Ke [3]: 3.52 nM

CC1CN(CCCc2ccccc2)C2C[C@H](NC(=O)C3(c4ccccc4)CCCC3)CC1(c1cccc(O)c1)C2 (stereo partly drawn)
Basal binding [8]: 78% | Ke [1]: 4.24 nM | IC50 [9]: 15.2 nM | Selectivity ratio [5]: 9.5 | Ke [2]: 40.3 nM | Selectivity ratio [6]: 1.3 | Ki [7]: 9.3 nM | Ke [3]: 5.51 nM

Cc1ccccc1/C=C/CN1CC[C@@](C)(c2cccc(O)c2)[C@@H](C)C1
Basal binding [8]: 76% | IC50 [9]: 2.8 nM

C=CCN(CC=C)[C@@H](Cc1ccc(O)cc1)C(=O)NC(C)(C)C(=O)NC(C)(C)C(=O)N[C@@H](Cc1ccccc1)C(=O)N[C@@H](CC(C)C)C(=O)O ({Tyr(Nα,Nα-allyl2)}-[Aib][Aib]FL-OH)
Ke [1]: 7.85 nM | Ki [10]: 19.1 nM | Selectivity ratio [5]: 5.4 | Ke [2]: 42 nM | Selectivity ratio [6]: 43 | Ke [3]: 339 nM

CC1CN(CCCc2ccccc2)C2C[C@@H](NC(=O)C3(c4ccccc4)CCCC3)CC1(c1cccc(O)c1)C2 (single isomer, unassigned; (+))
Ke [1]: 0.15 nM | IC50 [4]: 1.8 nM | Selectivity ratio [5]: 58 | Ke [2]: 8.7 nM | Selectivity ratio [6]: 119 | Ki [7]: 0.96 nM | Ke [3]: 17.9 nM
